# In ChEMBL document CHEMBL1154676, “Synthetic mRNA splicing modulator compounds with in vivo antitumor activity” (J Med Chem, 2009):
# Key:
# SK-MEL-28 = test: Growth inhibition of human SK-MEL-28 cells by sulforhodamine B assay; type: functional
# UO-31 = test: Growth inhibition of human UO31 cells by sulforhodamine B assay; type: functional
# BT-549 = test: Growth inhibition of human BT549 cells by sulforhodamine B assay; type: functional
# NCI/ADR-RES = test: Growth inhibition of human NCI/ADR-RES cells by sulforhodamine B assay; type: functional
# NCI-H226 = test: Growth inhibition of human NCI-H226 cells by sulforhodamine B assay; type: functional
# UACC-62 = test: Growth inhibition of human UACC62 cells by sulforhodamine B assay; type: functional
# OVCAR-5 = test: Growth inhibition of human OVCAR5 cells by sulforhodamine B assay; type: functional
# Mus musculus [1] = test: Toxicity in NOD/SCID mouse assessed as creatinine level at 5 to 50 mg/kg, […] for 5 days; type: organism-based; design: dose 5-50 mg/kg; details: in vivo, po, 120 h
# MCF7 = test: Growth inhibition of human MCF7 cells by sulforhodamine B assay; type: functional
# PrEC = test: Cytotoxicity against human PrEC cells after 72 hrs by XTT assay; type: cell-based
# Summary of the method: (§1)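 Cells grown at 37 °C, 5% CO2; HFF in DMEM with 10% FBS, PrEC in prostate epithelial growth medium. Adherent lines seeded overnight, suspension lines same day; compounds diluted from DMSO stocks into media at various final concentrations, 72 h exposure. XTT reagent added 4 h, absorbance 490 nm (reference 690 nm). Growth as % of vehicle; IC50 from sigmoidal dose-response fit; mean ± SEM, three independent experiments.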
# SW-620 = test: Growth inhibition of human SW620 cells by sulforhodamine B assay; type: functional
# SK-OV-3 = test: Growth inhibition of human SKOV3 cells by sulforhodamine B assay; type: functional
# EKVX = test: Growth inhibition of human EKVX cells by sulforhodamine B assay; type: functional
# HCT-15 = test: Growth inhibition of human HCT15 cells by sulforhodamine B assay; type: functional
# [2] = Cytotoxicity against human JeKo1 cells after 72 hrs by XTT assay; type: functional, cell-based; details: JeKo-1, 72 h; summary of the method: as §1
# IGROV-1 = test: Growth inhibition of human IGROV1 cells by sulforhodamine B assay; type: functional
# A549 = test: Growth inhibition of human A549 cells by sulforhodamine B assay; type: functional
# Mus musculus [3] = test: Toxicity in NOD/SCID mouse assessed as total protein level at 5 to 50 mg/kg, […] for 5 days; type: organism-based; design: dose 5-50 mg/kg; details: in vivo, po, 120 h
# NCI-H322M = test: Growth inhibition of human NCI-H322M cells by sulforhodamine B assay; type: functional
# NCI-H460 = test: Growth inhibition of human NCI-H460 cells by sulforhodamine B assay; type: functional
# HCT-116 = test: Growth inhibition of human HCT116 cells by sulforhodamine B assay; type: functional
# Mus musculus [4] = test: Toxicity in NOD/SCID mouse assessed as albumin level at 5 to 50 mg/kg, iv and po for 5 days; type: organism-based; design: dose 5-50 mg/kg, route oral; details: in vivo, 120 h
# MV4-11 = test: Cytotoxicity against human MV4-11 cells after 72 hrs by XTT assay; type: functional, cell-based; details: MV4-11, 72 h; summary of the method: as §1
# SF-295 = test: Growth inhibition of human SF295 cells by sulforhodamine B assay; type: functional
# [5] = Cytotoxicity against human BT-14 cells after 72 hrs by XTT assay; type: functional, cell-based; details: BT-14, 72 h; summary of the method: as §1
# [6] = read-out: Log10GI50 (converted)
# [7] = read-out: Log10LC50 (converted)
structure (smiles),measurement,setting,value
CC(/C=C/[C@@H]1C[C@]2(CO2)CC(C)(C)O1)=C\C[C@H]1CC[C@@H](NC(=O)/C=C\[C@H](C)OC(=O)C(C)C)CC1,GI50,SK-MEL-28; [6],0.324 µM
same,CC50,SK-MEL-28; [7],> 100 µM
same,TGI,SK-MEL-28; read-out: Log10TGI (converted),6.46 µM
same,GI50,UO-31; [6],3.98 µM
same,CC50,UO-31; [7],> 100 µM
same,TGI,UO-31; read-out: Log10TGI (converted),> 100 µM
same,GI50,BT-549; [6],0.138 µM
same,CC50,BT-549; [7],> 100 µM
same,TGI,BT-549; read-out: Log10TGI (converted),0.776 µM
same,GI50,NCI/ADR-RES; [6],0.501 µM
same,CC50,NCI/ADR-RES; [7],> 100 µM
same,TGI,NCI/ADR-RES; read-out: Log10TGI (converted),> 100 µM
same,GI50,NCI-H226; [6],2.45 µM
same,CC50,NCI-H226; [7],> 100 µM
same,TGI,NCI-H226; read-out: Log10TGI (converted),> 100 µM
same,GI50,UACC-62; [6],0.513 µM
same,CC50,UACC-62; [7],46.8 µM
same,TGI,UACC-62; read-out: Log10TGI (converted),4.68 µM
same,GI50,OVCAR-5; [6],8.32 µM
same,CC50,OVCAR-5; [7],> 100 µM
same,TGI,OVCAR-5; read-out: Log10TGI (converted),> 100 µM
same,Activity,Mus musculus [1],Non-toxic
same,GI50,MCF7; [6],0.0251 µM
same,CC50,MCF7; [7],> 100 µM
same,TGI,MCF7; read-out: Log10TGI (converted),13.8 µM
same,IC50,PrEC,7.01 µM
same,GI50,SW-620; [6],0.0813 µM
same,CC50,SW-620; [7],> 100 µM
same,TGI,SW-620; read-out: Log10TGI (converted),12.9 µM
same,GI50,SK-OV-3; [6],0.912 µM
same,CC50,SK-OV-3; [7],> 100 µM
same,TGI,SK-OV-3; read-out: Log10TGI (converted),> 100 µM
same,GI50,EKVX; [6],0.676 µM
same,CC50,EKVX; [7],> 100 µM
same,TGI,EKVX; read-out: Log10TGI (converted),12.9 µM
same,GI50,HCT-15; [6],0.794 µM
same,CC50,HCT-15; [7],> 100 µM
same,TGI,HCT-15; read-out: Log10TGI (converted),34.7 µM
same,IC50,[2],0.12 µM
same,GI50,IGROV-1; [6],0.851 µM
same,CC50,IGROV-1; [7],> 100 µM
same,TGI,IGROV-1; read-out: Log10TGI (converted),> 100 µM
same,GI50,A549; [6],0.912 µM
same,CC50,A549; [7],> 100 µM
same,TGI,A549; read-out: Log10TGI (converted),> 100 µM
same,Activity,Mus musculus [3],Non-toxic
same,GI50,NCI-H322M; [6],2 µM
same,CC50,NCI-H322M; [7],> 100 µM
same,TGI,NCI-H322M; read-out: Log10TGI (converted),22.4 µM
same,GI50,NCI-H460; [6],0.501 µM
same,CC50,NCI-H460; [7],> 100 µM
same,TGI,NCI-H460; read-out: Log10TGI (converted),> 100 µM
same,GI50,HCT-116; [6],0.0708 µM
same,CC50,HCT-116; [7],> 100 µM
same,TGI,HCT-116; read-out: Log10TGI (converted),> 100 µM
same,Activity,Mus musculus [4],Non-toxic
same,IC50,MV4-11,0.3 µM
same,GI50,SF-295; [6],0.339 µM
same,CC50,SF-295; [7],> 100 µM
same,TGI,SF-295; read-out: Log10TGI (converted),2.51 µM
same,IC50,[5],1.34 µM
